Measurements collected from several papers.
Converted amounts (≈) assume the structure as drawn.

Structure (SMILES) | tested on | test | test system | conditions | quantity | result
C#Cc1ccc(O)c(C=NNC(=O)c2ccc(Br)cc2Br)c1 | Aspergillus fumigatus | microbial growth |  | 48 h, pH 6.5 | MIC80 | 2 µg/mL (≈ 4.74 µM)
Nc1ccn([C@@H]2O[C@H](COCc3ccccc3)[C@@H](OCc3ccccc3)[C@H](OCc3ccccc3)[C@H]2I)c(=O)n1 | Japanese encephalitis virus | viral replication, inhibitor, ELISA | Vero |  | IC50 | > 20 µM
N#C[Se]Cc1cc(=O)oc2cc(O)ccc12 | HeLa | cell growth or viability, SRB |  |  | GI50 | 20 µM
C[S+]([O-])CCCCN=C=S (stereo not drawn) | HDFa | cell growth or viability, MTT |  | 24 h | IC50 | 49.8 µM
C#Cc1cccc(C=NNC(=O)c2ccc(Br)cc2)c1O | Aspergillus fumigatus | microbial growth |  | 48 h, pH 6.5 | MIC80 | 4 µg/mL (≈ 11.7 µM)
N.N.[Cl][Pt][Cl] | SU-DHL-6 | cell growth or viability, ATP luminescence |  | 10 µM, 72 h | inhibition | 100%
O=c1[nH]c(=O)n([C@@H]2O[C@H](COCc3ccccc3)[C@@H](OCc3ccccc3)[C@H](OCc3ccccc3)[C@H]2I)cc1F | Japanese encephalitis virus | viral replication, inhibitor, ELISA | Vero |  | IC50 | 4.98 µM
N#C[Se]CCCCOc1ccc2c(-c3ccccc3)cc(=O)oc2c1 | HeLa | cell growth or viability, SRB |  |  | GI50 | 23 µM
CC[C@H](C)[C@H](NC(=O)[C@@H]1CCCN1C(=O)[C@H](CCC(=O)O)NC(=O)[C@H](CC(C)C)NC(=O)[C@@H](N)C(C)C)C(=O)N[C@@H](CC(C)C)C(=O)N[C@@H](Cc1c[nH]cn1)C(=O)N[C@@H](CO)C(=O)N[C@H](C(=O)O)[C@@H](C)OP(=O)(O)O | HeLa | cell growth or viability, MTT |  | 72 h | IC50 | 0.82 µM
Cc1ccc(C=NNC(=S)N[N+](=O)[O-])cc1 | Leishmania major | parasite growth, MTT |  | 72 h, promastigote | IC50 | 346 µM
CN[C@H](CC(C)C)C(=O)N[C@H]1C(=O)N[C@@H](CC(N)=O)C(=O)N[C@H]2C(=O)N[C@H]3C(=O)N[C@H](C(=O)N[C@H](C(=O)O)c4cc(O)cc(O)c4-c4cc3ccc4O)[C@H](O)c3ccc(c(Cl)c3)Oc3cc2cc(c3O[C@@H]2O[C@H](CO)[C@@H](O)[C@H](O)[C@H]2O[C@H]2C[C@](C)(N)[C@H](O)[C@H](C)O2)Oc2ccc(cc2Cl)[C@H]1O | Enterococcus faecalis | microbial growth | VRE | drug-resistant strain | MIC | 64 µg/mL (≈ 44.2 µM)
O=[N+]([O-])NC(=S)NN=Cc1ccc(F)cc1 | Leishmania major | parasite growth | J774.A1 | 72 h, intracellular, amastigote | IC50 | 76.4 µM
C#Cc1cccc(O)c1C=NNC(=O)c1ccc(COC)cc1 | Aspergillus fumigatus | microbial growth |  | 48 h, pH 6.5 | MIC80 | > 16 µg/mL
O=[N+]([O-])NC(=S)NN=Cc1ccc(Br)cc1 | Leishmania major | parasite growth, MTT |  | 72 h, promastigote | IC50 | 433 µM
C#Cc1ccc(O)c(C=NNC(=O)c2ccc(COC)cc2)c1 | Aspergillus fumigatus | microbial growth |  | 48 h, pH 6.5 | MIC80 | 1 µg/mL (≈ 3.24 µM)
